Reference: ChEMBL document CHEMBL1144940 (J Med Chem, 2003)

Experiments:
Melanocortin receptor 3 [1] = target: T1, Melanocortin receptor 3 (Homo sapiens, UniProt P41968); experiment: Intracellular cAMP accumulation in human Melanocortin 3 receptor functional assay.
Melanocortin receptor 4 [2] = target: T2, Melanocortin receptor 4 (Homo sapiens, UniProt P32245); experiment: Binding affinity against Melanocortin 4 receptor by gamma-MCH displacement.
Method in brief: (§1)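 Competition binding on intact HEK293 cells stably expressing the human receptor, seeded 50000 cells/well 48 h earlier. Lysates were gamma-counted. Ki came from competition curves; mean of duplicate experiments in triplicate.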

Melanocortin receptor 5 [3] = target: T3, Melanocortin receptor 5 (Homo sapiens, UniProt P33032); experiment: Intracellular cAMP accumulation in human Melanocortin 5 receptor functional assay.
T3 sequence (P33032 whole entry): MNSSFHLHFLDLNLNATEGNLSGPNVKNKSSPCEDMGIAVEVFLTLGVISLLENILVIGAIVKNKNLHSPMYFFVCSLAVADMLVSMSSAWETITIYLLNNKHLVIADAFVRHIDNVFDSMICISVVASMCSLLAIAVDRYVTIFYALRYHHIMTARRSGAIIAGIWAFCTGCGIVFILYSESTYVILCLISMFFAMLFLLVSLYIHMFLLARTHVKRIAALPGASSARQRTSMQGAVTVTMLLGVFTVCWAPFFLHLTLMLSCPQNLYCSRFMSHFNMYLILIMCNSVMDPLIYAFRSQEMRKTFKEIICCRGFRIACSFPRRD

Melanocortin receptor 4 [4] = target: T2, Melanocortin receptor 4; experiment: Intracellular cAMP accumulation in Melanocortin 4 receptor functional assay.
Melanocortin receptor 3 [5] = target: T1, Melanocortin receptor 3; experiment: Binding affinity against human Melanocortin 3 receptor by gamma-MCH displacement.; method in brief: as §1
Melanocortin receptor 5 [6] = target: T3, Melanocortin receptor 5; experiment: Binding affinity against human Melanocortin 5 receptor by gamma-MCH displacement.; method in brief: as §1
Melanocortin receptor 4 [7] = target: T2, Melanocortin receptor 4; experiment: Agonist activity against human Melanocortin 4 receptor at 10 uM
Melanocortin receptor 3 [8] = target: T1, Melanocortin receptor 3; experiment: Agonist activity against human Melanocortin 3 receptor at 10 uM
Melanocortin receptor 5 [9] = target: T3, Melanocortin receptor 5; experiment: Agonist activity against human Melanocortin 5 receptor at 10 uM

T2 sequence (P32245 whole entry): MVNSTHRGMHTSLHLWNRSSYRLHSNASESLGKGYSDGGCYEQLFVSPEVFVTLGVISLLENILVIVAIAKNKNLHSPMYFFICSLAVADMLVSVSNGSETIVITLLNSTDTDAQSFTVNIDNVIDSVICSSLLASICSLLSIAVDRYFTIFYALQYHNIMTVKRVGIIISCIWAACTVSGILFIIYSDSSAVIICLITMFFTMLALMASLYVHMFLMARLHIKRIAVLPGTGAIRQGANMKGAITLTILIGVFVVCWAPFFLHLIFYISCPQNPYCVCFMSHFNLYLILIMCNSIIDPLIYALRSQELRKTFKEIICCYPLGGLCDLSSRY
T1 sequence (P41968 whole entry): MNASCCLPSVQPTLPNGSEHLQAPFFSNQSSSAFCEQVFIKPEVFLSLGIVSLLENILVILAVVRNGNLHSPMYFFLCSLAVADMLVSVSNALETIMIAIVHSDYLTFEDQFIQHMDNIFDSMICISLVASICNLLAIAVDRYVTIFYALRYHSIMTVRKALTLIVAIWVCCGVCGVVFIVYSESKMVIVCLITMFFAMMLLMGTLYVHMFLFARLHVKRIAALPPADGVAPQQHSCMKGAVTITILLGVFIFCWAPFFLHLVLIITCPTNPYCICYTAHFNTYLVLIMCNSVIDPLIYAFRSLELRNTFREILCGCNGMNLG

EC50 (Melanocortin receptor 3 [1])	Ki (Melanocortin receptor 4 [2])	EC50 (Melanocortin receptor 5 [3])	EC50 (Melanocortin receptor 4 [4])	Ki (Melanocortin receptor 3 [5])	Ki (Melanocortin receptor 5 [6])	Activity (Melanocortin receptor 4 [7])	Activity (Melanocortin receptor 3 [8])	Activity (Melanocortin receptor 5 [9])	SMILES
150 nM	1300 nM	210 nM	53 nM	1400 nM	3.3 µM	80%	40%	40%	CCCC[C@H](NC(=O)[C@@H](NC(=O)[C@@H](N)Cc1ccc(O)cc1)C(C)C)C(=O)NCC(=O)N[C@@](C)(Cc1ccccc1)C(=O)N[C@@H](Cc1ccccc1)C(=O)N[C@@H](CCCN=C(N)N)C(=O)N[C@H](Cc1ccc2ccccc2c1)C(=O)N[C@@H](CC(=O)O)C(=O)N[C@@H](CCCN=C(N)N)C(=O)N[C@@H](Cc1ccccc1)C(=O)NCC(N)=O
–	–	–	–	–	–	100%	100%	100%	CCCC[C@H](NC(=O)[C@@H](NC(=O)[C@@H](N)Cc1ccc(O)cc1)C(C)C)C(=O)N[C@H]1CC(=O)NCCCC[C@H](C(=O)N[C@@H](CCCN=C(N)N)C(=O)N[C@@H](Cc2ccccc2)C(=O)NCC(N)=O)NC(=O)[C@@H](Cc2c[nH]c3ccccc23)NC(=O)[C@H](CCCN=C(N)N)NC(=O)[C@@H](Cc2ccccc2)NC(=O)[C@H](Cc2c[nH]cn2)NC1=O
